ChEMBL document CHEMBL1828498, “Identification and characterization of a novel integrin-linked kinase inhibitor” (J Med Chem, 2011)
Calls of active or inactive are those of the source. No cut-off for these calls is given here.

What was measured:
SK-BR-3 [1] = experiment: Antiproliferative activity against human SKBR3 cells assessed as suppression of cell viability by MTT assay; type: functional, cell-based
Procedure, shortened: (§1)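 Cancer lines seeded 5000/well and nonmalignant PrEC/MEC 8000/well in 10% FBS, 24 h before treatment. Compound exposure 24 h in 5% FBS medium, 0.1% final DMSO. MTT (0.25 mg/mL) for 1 h at 37°C, dye solubilized in DMSO, absorbance read at 570 nm. Mean ± SD, n = 6.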

MCF7 = experiment: Antiproliferative activity against human MCF7 cells assessed as suppression of cell viability by MTT assay; type: functional, cell-based; procedure, shortened: as §1
[2] = biological target: T1, Scaffold protein ILK (Homo sapiens) (UniProt Q13418); experiment: Inhibition of ILK in human MDA-MB-231 cells assessed as decrease in MLC phosphorylation by Western blot analysis; type: cell-based
T1 sequence (whole entry): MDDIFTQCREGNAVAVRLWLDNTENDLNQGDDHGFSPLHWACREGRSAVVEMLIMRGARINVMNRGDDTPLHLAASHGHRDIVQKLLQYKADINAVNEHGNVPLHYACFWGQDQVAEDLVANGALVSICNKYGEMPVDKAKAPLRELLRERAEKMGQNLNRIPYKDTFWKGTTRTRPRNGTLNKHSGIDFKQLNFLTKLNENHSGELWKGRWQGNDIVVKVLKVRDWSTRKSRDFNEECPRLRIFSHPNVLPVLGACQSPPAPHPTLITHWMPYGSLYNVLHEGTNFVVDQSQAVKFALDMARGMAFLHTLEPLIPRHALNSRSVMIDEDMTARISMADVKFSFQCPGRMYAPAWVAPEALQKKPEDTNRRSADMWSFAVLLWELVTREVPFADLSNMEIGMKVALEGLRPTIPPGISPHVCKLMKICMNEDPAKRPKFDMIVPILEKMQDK
Procedure, shortened: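 PC-3 and MDA-MB-231 cells exposed 24 h in 5% FBS medium across a concentration series. Phospho-GSK3β (Ser9) and phospho-MLC (Thr18/Ser19) detected by immunoblot: SDS lysis, primary 1:1000 at 4°C for 2 h, HRP secondary, ECL. Representative of three experiments.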

[3] = biological target: Rapamycin-insensitive companion of mTOR (Homo sapiens) (UniProt Q6R327); experiment: Inhibition of mTORC2 in human PC3 cells assessed as SGK1 phosphorylation by Western blot analysis; type: cell-based; conditions: PC-3
Rapamycin-insensitive companion of mTOR (Homo sapiens), sequence (Q6R327 whole entry): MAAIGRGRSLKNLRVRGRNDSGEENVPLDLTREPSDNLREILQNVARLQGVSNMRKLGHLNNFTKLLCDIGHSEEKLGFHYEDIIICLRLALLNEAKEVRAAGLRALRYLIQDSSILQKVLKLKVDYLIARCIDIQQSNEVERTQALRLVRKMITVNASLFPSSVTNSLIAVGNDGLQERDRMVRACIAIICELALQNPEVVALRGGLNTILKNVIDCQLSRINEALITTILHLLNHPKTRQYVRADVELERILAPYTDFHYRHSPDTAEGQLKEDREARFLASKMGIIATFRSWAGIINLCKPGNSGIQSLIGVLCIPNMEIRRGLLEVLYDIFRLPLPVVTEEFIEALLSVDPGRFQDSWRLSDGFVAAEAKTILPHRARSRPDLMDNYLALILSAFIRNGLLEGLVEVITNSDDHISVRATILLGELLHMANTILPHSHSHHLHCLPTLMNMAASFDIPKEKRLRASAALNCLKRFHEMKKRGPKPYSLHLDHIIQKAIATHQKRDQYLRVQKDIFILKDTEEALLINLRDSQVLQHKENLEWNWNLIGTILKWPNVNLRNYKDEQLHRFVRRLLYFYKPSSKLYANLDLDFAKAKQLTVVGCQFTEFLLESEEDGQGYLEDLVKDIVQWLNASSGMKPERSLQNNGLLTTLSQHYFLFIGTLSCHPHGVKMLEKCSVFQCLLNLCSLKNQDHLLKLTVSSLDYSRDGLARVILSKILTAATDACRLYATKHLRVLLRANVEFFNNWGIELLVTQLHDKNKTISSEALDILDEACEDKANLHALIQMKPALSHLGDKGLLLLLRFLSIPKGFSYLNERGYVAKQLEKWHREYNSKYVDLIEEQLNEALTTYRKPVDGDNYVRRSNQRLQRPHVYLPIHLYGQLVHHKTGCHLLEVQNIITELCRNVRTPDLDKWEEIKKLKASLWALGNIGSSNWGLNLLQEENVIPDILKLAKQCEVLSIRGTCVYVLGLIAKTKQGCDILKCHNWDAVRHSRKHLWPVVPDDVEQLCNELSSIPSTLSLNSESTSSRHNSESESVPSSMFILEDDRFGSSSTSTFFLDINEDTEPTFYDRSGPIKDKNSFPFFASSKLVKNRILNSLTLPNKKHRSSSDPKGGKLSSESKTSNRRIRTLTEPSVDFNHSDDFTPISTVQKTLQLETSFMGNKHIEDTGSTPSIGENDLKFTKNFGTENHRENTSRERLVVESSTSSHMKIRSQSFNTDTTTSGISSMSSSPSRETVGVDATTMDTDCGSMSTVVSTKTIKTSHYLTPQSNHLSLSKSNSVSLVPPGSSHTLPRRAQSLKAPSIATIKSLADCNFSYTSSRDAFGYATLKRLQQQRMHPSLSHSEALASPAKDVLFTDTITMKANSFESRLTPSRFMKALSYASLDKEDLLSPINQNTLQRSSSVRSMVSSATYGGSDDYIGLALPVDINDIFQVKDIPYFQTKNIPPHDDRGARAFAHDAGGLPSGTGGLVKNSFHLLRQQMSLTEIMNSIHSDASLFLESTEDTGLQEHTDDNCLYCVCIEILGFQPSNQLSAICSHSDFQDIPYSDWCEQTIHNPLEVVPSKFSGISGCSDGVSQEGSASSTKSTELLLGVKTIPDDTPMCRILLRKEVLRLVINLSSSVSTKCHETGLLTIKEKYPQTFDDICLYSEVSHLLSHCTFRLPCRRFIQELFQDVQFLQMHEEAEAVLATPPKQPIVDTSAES
Procedure, shortened: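 Cells exposed 24 h in 5% FBS medium, final DMSO 0.1%; lysed in 1% SDS/10 mM EDTA/50 mM Tris pH 8.1, equal protein on SDS-PAGE, nitrocellulose, primary antibody 1:1000 at 4°C for 2 h, HRP secondary 1:5000, ECL detection; blots representative of three independent experiments.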

PC-3 [4] = experiment: Antiproliferative activity against human PC3 cells expressing constitutively active ILK assessed as cell viability by MTT assay; type: functional, cell-based
Procedure, shortened: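 Stable PC-3 clones expressing GFP-CA-ILK (or GFP), made by electroporation, G418 250 μg/mL for one week and GFP sorting. Treated 24 h in 5% FBS medium. Viability by MTT, 0.25 mg/mL, 1 h at 37°C, A570. n = 6, mean ± SD.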

PC-3 [5] = experiment: Reduction in HER2 mRNA expression in human PC3 cells expressing constitutively active ILK after 24 hrs by RT-PCR analysis; type: functional, cell-based
Procedure, shortened: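 PC-3, PC-3/CA-ILK, SKBR3 and SKBR3/CA-ILK cells treated 24 h in 5% FBS medium; total RNA from 1 × 10^6 cells by Trizol, 1 μg reverse-transcribed, then PCR with gene-specific primers and β-actin reference.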

SK-BR-3 [6] = experiment: Reduction in YB-1 concentration in human SKBR3 cells expressing constitutively active ILK after 24 hrs by Western blot analysis; type: functional, cell-based
Procedure, shortened: (§2)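 PC-3 versus stable PC-3/CA-ILK, or SKBR3 versus transient SKBR3/CA-ILK (electroporation, used 48 h after), treated 24 h in 5% FBS medium; immunoblotting with ECL; representative of three experiments.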

SK-BR-3 [7] = experiment: Reduction in HER2 concentration in human SKBR3 cells after 24 hrs by Western blot analysis; type: functional, cell-based; procedure, shortened: as §2
SK-BR-3 [8] = experiment: Reduction in HER2 concentration in human SKBR3 cells expressing constitutively active ILK after 24 hrs by Western blot analysis; type: functional, cell-based; procedure, shortened: as §2
[9] = biological target: Cyclin-dependent kinase 1/cyclin B1 (Homo sapiens) (UniProt P06493+P14635); experiment: Inhibition of CDK1/cyclin B at 5 uM assessed as remaining activity; type: protein-complex assay
Cyclin-dependent kinase 1/cyclin B1 (Homo sapiens), sequence (P06493 whole entry, looked up): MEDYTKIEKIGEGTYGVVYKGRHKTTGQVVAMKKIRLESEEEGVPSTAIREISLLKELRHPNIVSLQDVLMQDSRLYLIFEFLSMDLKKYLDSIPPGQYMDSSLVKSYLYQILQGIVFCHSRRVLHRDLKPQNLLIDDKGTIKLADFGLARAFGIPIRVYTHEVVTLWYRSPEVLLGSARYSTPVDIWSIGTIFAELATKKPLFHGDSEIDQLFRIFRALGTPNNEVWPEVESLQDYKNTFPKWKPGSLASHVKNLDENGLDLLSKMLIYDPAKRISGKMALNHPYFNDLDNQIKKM
Cyclin-dependent kinase 1/cyclin B1 (Homo sapiens), sequence (P14635 whole entry, looked up): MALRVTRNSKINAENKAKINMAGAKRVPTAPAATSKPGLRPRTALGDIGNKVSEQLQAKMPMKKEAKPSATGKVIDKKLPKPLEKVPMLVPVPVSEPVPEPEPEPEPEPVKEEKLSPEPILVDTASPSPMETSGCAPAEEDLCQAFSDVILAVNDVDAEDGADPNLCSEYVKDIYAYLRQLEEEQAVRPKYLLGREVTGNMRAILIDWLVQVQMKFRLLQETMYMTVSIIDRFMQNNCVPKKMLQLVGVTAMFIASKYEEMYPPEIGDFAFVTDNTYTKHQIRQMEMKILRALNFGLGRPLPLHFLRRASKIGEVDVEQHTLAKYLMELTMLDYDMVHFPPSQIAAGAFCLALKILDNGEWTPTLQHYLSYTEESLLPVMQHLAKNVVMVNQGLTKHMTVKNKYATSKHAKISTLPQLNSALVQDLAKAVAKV
Procedure, shortened: (§3)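 Panel of 20 recombinant kinases, profiled by a commercial vendor.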

[10] = biological target: Cyclin-dependent kinase 5/CDK5 activator 1 (Homo sapiens) (UniProt Q00535+Q15078); experiment: Inhibition of CDK5/p25 at 5 uM assessed as remaining activity; type: protein-complex assay; procedure, shortened: as §3
Cyclin-dependent kinase 5/CDK5 activator 1 (Homo sapiens), sequence (Q00535 whole entry): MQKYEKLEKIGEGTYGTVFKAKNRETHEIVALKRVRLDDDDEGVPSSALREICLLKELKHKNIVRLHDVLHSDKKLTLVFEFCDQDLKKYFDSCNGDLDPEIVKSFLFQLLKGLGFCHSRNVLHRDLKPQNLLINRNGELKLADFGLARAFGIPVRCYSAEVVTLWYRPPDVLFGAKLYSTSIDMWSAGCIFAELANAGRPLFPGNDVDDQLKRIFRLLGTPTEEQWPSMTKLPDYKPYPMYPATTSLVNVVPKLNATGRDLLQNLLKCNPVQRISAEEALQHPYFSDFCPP
Cyclin-dependent kinase 5/CDK5 activator 1 (Homo sapiens), sequence (Q15078 99-307 partner limits assumed): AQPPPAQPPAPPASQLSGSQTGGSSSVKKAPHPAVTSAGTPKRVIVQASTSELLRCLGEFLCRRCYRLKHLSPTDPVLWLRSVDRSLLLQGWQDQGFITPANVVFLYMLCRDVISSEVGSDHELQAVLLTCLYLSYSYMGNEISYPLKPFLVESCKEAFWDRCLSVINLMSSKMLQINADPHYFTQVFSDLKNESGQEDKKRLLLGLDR

[11] = biological target: Receptor-type tyrosine-protein kinase FLT3 (Homo sapiens) (UniProt P36888); experiment: Inhibition of Flt3 at 5 uM assessed as remaining activity; procedure, shortened: as §3
Receptor-type tyrosine-protein kinase FLT3 (Homo sapiens), sequence (P36888 whole entry): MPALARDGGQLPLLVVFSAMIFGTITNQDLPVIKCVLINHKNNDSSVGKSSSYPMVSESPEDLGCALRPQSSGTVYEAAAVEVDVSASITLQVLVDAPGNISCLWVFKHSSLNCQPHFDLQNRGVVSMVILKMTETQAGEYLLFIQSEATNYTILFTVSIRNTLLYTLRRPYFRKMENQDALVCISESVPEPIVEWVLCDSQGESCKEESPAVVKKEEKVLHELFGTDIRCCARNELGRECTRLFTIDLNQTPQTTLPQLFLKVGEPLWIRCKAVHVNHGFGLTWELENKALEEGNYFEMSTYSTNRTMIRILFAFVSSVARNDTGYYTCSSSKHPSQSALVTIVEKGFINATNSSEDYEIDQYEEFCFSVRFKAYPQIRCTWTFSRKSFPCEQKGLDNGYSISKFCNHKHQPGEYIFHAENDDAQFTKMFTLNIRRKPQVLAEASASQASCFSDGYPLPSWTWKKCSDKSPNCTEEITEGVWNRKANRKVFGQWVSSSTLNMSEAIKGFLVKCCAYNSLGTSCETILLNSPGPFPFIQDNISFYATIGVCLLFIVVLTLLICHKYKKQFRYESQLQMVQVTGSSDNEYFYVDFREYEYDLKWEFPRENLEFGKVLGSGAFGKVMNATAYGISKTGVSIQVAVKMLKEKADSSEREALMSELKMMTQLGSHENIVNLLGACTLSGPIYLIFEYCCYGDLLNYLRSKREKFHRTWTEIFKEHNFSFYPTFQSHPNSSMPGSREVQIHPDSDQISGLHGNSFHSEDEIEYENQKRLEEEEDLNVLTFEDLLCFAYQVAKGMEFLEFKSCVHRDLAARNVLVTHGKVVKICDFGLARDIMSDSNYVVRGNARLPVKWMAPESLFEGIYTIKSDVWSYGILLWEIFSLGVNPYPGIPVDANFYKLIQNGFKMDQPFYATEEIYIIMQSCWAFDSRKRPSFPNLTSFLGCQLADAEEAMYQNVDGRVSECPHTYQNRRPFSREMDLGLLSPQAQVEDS

[12] = biological target: Tyrosine-protein kinase JAK3 (Homo sapiens) (UniProt P52333); experiment: Inhibition of Jak3 at 5 uM assessed as remaining activity; procedure, shortened: as §3
Tyrosine-protein kinase JAK3 (Homo sapiens), sequence (P52333 whole entry): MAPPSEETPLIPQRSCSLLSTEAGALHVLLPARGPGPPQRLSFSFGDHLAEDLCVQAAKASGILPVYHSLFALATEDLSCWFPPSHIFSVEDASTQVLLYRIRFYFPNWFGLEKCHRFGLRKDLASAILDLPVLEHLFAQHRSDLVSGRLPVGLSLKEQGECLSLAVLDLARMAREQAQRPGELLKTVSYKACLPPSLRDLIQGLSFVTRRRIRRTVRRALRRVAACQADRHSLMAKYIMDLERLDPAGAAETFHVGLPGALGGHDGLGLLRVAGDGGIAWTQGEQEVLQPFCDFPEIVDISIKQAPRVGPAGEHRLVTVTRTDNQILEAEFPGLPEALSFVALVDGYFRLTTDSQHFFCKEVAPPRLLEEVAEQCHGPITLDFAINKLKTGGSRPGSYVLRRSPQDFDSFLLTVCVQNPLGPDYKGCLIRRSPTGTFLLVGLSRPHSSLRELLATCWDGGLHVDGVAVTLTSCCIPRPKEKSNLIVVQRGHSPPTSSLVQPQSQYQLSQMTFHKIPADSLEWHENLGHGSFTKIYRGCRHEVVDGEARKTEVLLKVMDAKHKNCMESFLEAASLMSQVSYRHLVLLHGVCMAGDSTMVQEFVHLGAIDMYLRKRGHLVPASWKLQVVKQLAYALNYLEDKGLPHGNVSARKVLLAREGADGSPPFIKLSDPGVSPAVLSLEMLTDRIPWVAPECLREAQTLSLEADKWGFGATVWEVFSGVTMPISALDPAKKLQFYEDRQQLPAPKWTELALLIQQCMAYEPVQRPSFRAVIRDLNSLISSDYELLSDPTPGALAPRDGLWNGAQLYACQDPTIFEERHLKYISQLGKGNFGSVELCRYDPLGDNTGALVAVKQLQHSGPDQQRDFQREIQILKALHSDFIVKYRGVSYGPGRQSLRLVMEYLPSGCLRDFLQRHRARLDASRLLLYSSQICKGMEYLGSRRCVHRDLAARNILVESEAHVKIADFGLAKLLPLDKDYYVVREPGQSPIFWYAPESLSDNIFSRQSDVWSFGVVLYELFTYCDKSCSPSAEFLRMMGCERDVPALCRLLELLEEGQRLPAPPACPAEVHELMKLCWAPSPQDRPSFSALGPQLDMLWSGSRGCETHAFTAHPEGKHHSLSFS

[13] = biological target: Hepatocyte growth factor receptor (Homo sapiens) (UniProt P08581); experiment: Inhibition of Met at 5 uM assessed as remaining activity; procedure, shortened: as §3
[14] = biological target: Ribosomal protein S6 kinase beta-1 (Homo sapiens) (UniProt P23443); experiment: Inhibition of p70S6K in human PC3 cells assessed as decrease in phosphorylated S6 by Western blot analysis; type: cell-based; conditions: PC-3
Procedure, shortened: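 PC-3 cells (parental, or stable GFP-CA-ILK clones selected with G418 250 μg/mL and GFP sorting) exposed 24 h in 5% FBS medium; SDS lysis, immunoblot at 1:1000 primary, ECL; representative of three experiments.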

PC-3 [15] = experiment: Induction of apoptosis in human PC3 cells assessed as PARP cleavage by Western blot analysis; type: functional, cell-based
Procedure, shortened: (§4)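 PC-3 cells treated 24 h in 5% FBS medium. Lysed in 1% SDS/10 mM EDTA/50 mM Tris pH 8.1, equal protein on SDS-PAGE, primary antibody 1:1000 at 4°C for 2 h, HRP secondary, ECL detection. Read-outs PARP cleavage and LC3-II conversion; blots representative of three experiments.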

PC-3 [16] = experiment: Induction of autophagy in human PC3 cells assessed as LC3-II conversion by Western blot analysis; type: functional, cell-based; procedure, shortened: as §4
Mus musculus = experiment: Decrease in phosphorylation of MLC in human PC3 cells xenografted nude mouse tumor lysate at 25 mg/kg, po administered for 35 days by Western blot analysis; type: functional, organism-based; parameters: dose 25 mg/kg; conditions: Neoplasm, PC-3
Procedure, shortened: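 Male NCr athymic nude mice, 5–7 weeks, with s.c. PC-3 xenografts (0.5 × 10^6 cells in 50% Matrigel), dosed by oral gavage once daily for 35 days. Vehicle 0.5% methylcellulose, 0.1% Tween 80 in water, 10 μL/g. Tumors snap-frozen at sacrifice; three tumors per group immunoblotted.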

PC-3 [17] = experiment: Induction of apoptosis in human PC3 cells assessed as late apoptotic cells at 3 uM by annexin V/PI staining (reference value: 9.8%); type: functional
PC-3 [18] = experiment: Induction of apoptosis in human PC3 cells assessed as early apoptotic cells at 2 uM by annexin V/PI staining (reference value: 5.6%); type: functional

Q: CNC(=O)CCc1cc(-c2ccc(-c3ccc(C(F)(F)F)cc3)cc2)n(-c2ccc(N3CCNCC3)cc2)n1 was tested. Which IC50 (SK-BR-3 [1]) did it give?
A: 1.8 µM

Q: What about the IC50 (MCF7) of the same compound?
A: 2.5 µM

Q: What about the inhibition [2] of the same compound?
A: Active

Q: What about the inhibition [3] of the same compound?
A: inactive

Q: What about the inhibition (PC-3 [4]) of the same compound?
A: inactive

Q: What about the Activity (PC-3 [5]) of the same compound?
A: inactive

Q: What about the Activity (SK-BR-3 [6]) of the same compound?
A: inactive

Q: And the Activity (SK-BR-3 [7])?
A: Dose-dependent effect

Q: What about the Activity (SK-BR-3 [8]) of the same compound?
A: inactive

Q: What about the Activity [9] of the same compound?
A: 73%

Q: What about the Activity [10] of the same compound?
A: 98%

Q: And the Activity [11]?
A: 66%

Q: What about the Activity [12] of the same compound?
A: 128%

Q: What about the Activity [13] of the same compound?
A: 110%

Q: And the inhibition [14]?
A: Active

Q: What about the Activity (PC-3 [15]) of the same compound?
A: Dose-dependent effect

Q: What about the Activity (PC-3 [16]) of the same compound?
A: Dose-dependent effect

Q: And the Activity (Mus musculus)?
A: Active

Q: What about the Activity (PC-3 [17]) of the same compound?
A: 14.9%

Q: What about the Activity (PC-3 [18]) of the same compound?
A: 7.1%
